T cell HTS: T cell immune modulation candidate. 2C CD8+ T cell-vesicle binding, flow cytometry; active compounds read low. actives 0.068% (n = 330,000). AID 2052. response (vesicle binding), % at 7 µM;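 active = response, share of CD8 T cells binding vesicles, and their 90th percentile fluorescence all below set limits, cut at about 80% in these data, passing the limit was not always enough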;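 also: values below 100% mean blocked vesicle binding to the CD8+ T cells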
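Assay system: 2C TCR transgenic mouse naive CD8+ T cells, MACS-purified | Read-out: CD8+ gate FL2 mean fluorescence as % of same-row positive control | Signal: High-throughput flow cytometry with anti-B7-1 and anti-CD8 staining | Timing: Binding step 1.5 h, 37 °C, antibody labelling 20 min, ice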
Myeloid diff MLP: compounds promoting myeloid differentiation. ER-HoxA9 myeloid progenitors, lysozyme-GFP differentiation, flow cytometry. calls only at 10 µM. actives 1% (n = 360,000);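 active = normalized GFP-positive differentiation at or above the plate's own cutoff, the solvent-only control mean plus 3 SD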;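 also: cells exposed to compound for four days before flow analysis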
NR2E3 ag-1: activates human NR2E3 receptor. Q9Y5X4. CHO-S Gal4-NCOR/VP16-NR2E3 two-hybrid, luciferase. inhibition of corepressor binding, % at 3.98 µM. actives 0.35% (n = 360,000);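 active = inhibition above the mean of all tested compounds plus 3 SD, cut at about 70% in these data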;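 also: 0% = DMSO with NR2E3 transfected cells and 100% = cells lacking NR2E3 construct; higher means lower luciferase signal from less NR2E3 corepressor binding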
Target sequence (Q9Y5X4 whole entry, looked up, the tested form may be a part): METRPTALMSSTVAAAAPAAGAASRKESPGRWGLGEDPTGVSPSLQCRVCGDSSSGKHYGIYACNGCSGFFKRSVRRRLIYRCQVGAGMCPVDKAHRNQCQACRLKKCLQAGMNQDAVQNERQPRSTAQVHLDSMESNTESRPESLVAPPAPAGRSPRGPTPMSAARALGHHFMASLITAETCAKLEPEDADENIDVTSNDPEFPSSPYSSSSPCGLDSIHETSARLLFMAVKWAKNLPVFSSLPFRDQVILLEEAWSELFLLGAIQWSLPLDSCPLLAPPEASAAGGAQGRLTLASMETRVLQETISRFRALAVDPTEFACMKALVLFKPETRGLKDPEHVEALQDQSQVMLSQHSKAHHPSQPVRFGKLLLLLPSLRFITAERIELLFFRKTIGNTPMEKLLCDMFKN
GAA850 FXN act: increases GAA850 frataxin promoter reporter activity | HEK293 lucGAA850 FXN promoter luciferase reporter, 24 h; percent of 10 µM SAHA response | activation, % at 6 µM | actives 0.56% (n = 360,000);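 active = activation above the average of all compounds screened plus 3 SD, cutoff fixed separately per campaign, cut at about 7.5% in these data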;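 also: 0% = DMSO wells and 100% = 10 µM SAHA wells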
NR2E3 ag-2: activates human photoreceptor nuclear receptor NR2E3; Q9Y5X4; GST-NR2E3/biotin-RetCOR TR-FRET, 1536-well; inhibition of corepressor binding, % at 4.78 µM; actives 0.12% (n = 320,000);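 active = percent inhibition above the cutoff of mean plus 3 SD of all tested compounds, set per screening campaign, cut at about 20% in these data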;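 also: 0% = DMSO wells and 100% = biotin wells as full block of FRET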
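Test system: GST-NR2E3 and biotin-RetCOR proteins | Quantity: 1.35 nM GST-tagged NR2E3 final | Medium: Tris pH 7.5 | Also added: 7 nM biotin-RetCOR | Dosing: Compound at 4.8 µM, single dose | Timing: 5 h at 4 °C | Detection: Time-resolved FRET | Read-out basis: Percent inhibition | Benchmarks: Biotin wells as high control, 0.6% DMSO wells as low control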
Starred values were filed as active, the others as inactive; i = inactive; ? = inconclusive; . = no result shown; + = active, no number. The list is not random: actives were taken first. Their share in the collection is about 2%.

SMILES	T cell HTS	Myeloid diff MLP	NR2E3 ag-1	GAA850 FXN act	NR2E3 ag-2
CN1/C(=C\C(=O)c2cccnc2)C(C)(C)c2ccccc21	345.6	i	-36.0	2.8	1.3
CC[n+]1c(/C=C/N(C)c2ccccc2)n(-c2ccccc2)c2ccc(-c3nc4ccccc4s3)cc21	236.4	?	91.0*	-11.7	-1.1
Oc1c(C=Nc2ccccc2)sc(=S)n1Cc1ccccc1	313.9	+	-33.6	0.2	1.9
COc1cc(C(=O)Nc2nnc(-c3sccc3C)s2)cc(OC)c1OC	80.3*	i	-32.5	-0.3	3.3
CCCCCc1c(-c2ccc(F)cc2F)ncn1CCc1ccccc1OC	.	i	-19.5	.	.
Cc1ccc([C@@H]2CC(=O)[C@@H]3CN(S(=O)(=O)c4ccc(C)cc4)[C@H](c4ccccc4)C[C@@H]3N2S(=O)(=O)c2ccc(Cl)cc2)cc1	.	i	-27.8	-2.8	.
Cc1ccc(OCc2ccc(C(=O)NN)o2)c([N+](=O)[O-])c1	93.7	i	-54.3	2.6	1.2
COC(=O)c1sc2nc[nH]c(=O)c2c1C	209.7	i	-9.2	0.0	3.6
CCn1nc(C)cc1C(=O)N1CCCC(C(=O)c2ccccc2SC)C1 (stereo not given)	224.8	+	-21.7	0.6	-1.2
O=C1NC(=O)C(c2ccccc2)(C2CCCC2)N1 (stereo not given)	.	i	-6.6	-2.7	.
CCC(C)n1c(NC(=O)c2ccccc2)c(C#N)c2nc3ccccc3nc21 (stereo not given)	407.7	+	-16.2	-0.6	1.2
COc1cc2c(cc1N/C=C(\C#N)c1nc(-c3ccccc3)cs1)oc1ccccc12	216.2	+	-19.2	1.7	3.2
CCOc1ccc2nc(S(=O)(=O)NC(=O)C3(C)CCN3C(=O)c3cccc(F)c3)sc2c1 (stereo not given)	.	i	-23.4	-1.5	.
Cc1ccc(C(C)C)cc1OCCn1cncn1	138.7	i	-23.7	1.1	0.5
CS(=O)(=O)c1ccc(S(=O)(=O)N2CCN(C(=O)C(O)c3ccccc3)CC2)cc1 (stereo not given)	.	i	.	.	.
O=C(c1ccc(Cl)s1)N1CCCC1	307.2	+	15.1	-2.0	2.1
CC(Oc1ccccc1)c1nnc(N)s1 (stereo not given)	368.6	i	25.2	1.2	-0.4
CN(CC(=O)Nc1cccc(F)c1)C(=O)CN1C(=O)C2CCCCC2C1=O (stereo not given)	822.9	i	-21.5	0.9	1.2
CCc1ccc2nc3sc(C(=O)N4CCc5ccccc54)c(N)c3cc2c1	196.6	.	.	.	4.3
Nc1ccc2sc(N)nc2c1	385.6	+	-20.2	0.7	-1.1
O=C(CN(C(=O)Cn1nnc(-c2ccccc2F)n1)c1cccc2c1CCCC2)NCc1ccccc1	125.9	+	-5.9	-2.0	-2.6
O=C1C=C(NCc2ccccc2)c2ccccc2C1=O	.	+	-23.4	-3.6	.
Cc1ccc(C(=O)Cc2ccccc2)o1	590.0	i	-12.3	1.6	2.0
Cc1ccc(S(=O)(=O)NCc2cccnc2)cc1C(=O)NC1CCCCC1	396.3	i	17.5	-4.6	0.0
CCC(C)c1ccc(NC(=O)C/C(C)=N/NC(=O)c2cnccn2)cc1 (stereo not given)	255.2	i	-5.1	0.6	-0.8
SMILES	T cell HTS	Myeloid diff MLP	NR2E3 ag-1	GAA850 FXN act	NR2E3 ag-2
COc1ccc(N(CC(=O)Nc2cc(Cl)ccc2OC)S(=O)(=O)c2c(C)noc2C)cc1	344.9	+	-115.2	-7.3	-3.2
COc1ccccc1Cc1c(-c2cccc(Cl)c2)nc2ccc(C)cn12	.	i	-29.6	.	.
COC(=O)Nc1nc2ccc(-c3n[nH]c(=O)c4ccccc34)cc2[nH]1	506.2	+	4.3	-2.6	1.8
Cc1cc(/C=C2/SC(=S)N(c3ccc([N+](=O)[O-])cc3)C2=O)c(C)n1-c1cccnc1	285.8	i	2.0	0.3	4.9
C=CCn1nnnc1SCC(=O)Nc1cccc(C(F)(F)F)c1	225.4	+	9.3	1.3	-0.1
Cc1ncoc1C(=O)NC1CCCc2c1cnn2-c1ccc(C(C)(C)C)cc1 (stereo not given)	.	?	96.1*	-5.1	.
O=[N+]([O-])c1ccc(/C=C/C2=NN(c3ccccc3)C(c3ccco3)C2)cc1 (stereo not given)	615.9	+	-20.5	3.4	0.1

Source: PubChem BioAssay
